In brackets after ≈: the same amount, converted by molar mass.

Four compounds from ChEMBL document CHEMBL1275336, “Identification of a novel pyrrole derivative endowed with antimycobacterial activity and protection index comparable to that of the current antitubercular drugs streptomycin and rifampin” (Bioorg Med Chem, 2010) can be followed below.

Assay [1] deals with Mycobacterium tuberculosis. Kind of assay: Antimycobacterial activity against isoniazid-resistant Mycobacterium tuberculosis after 3 to 28 days by twofold dilution method. It is filed as functional. The method in brief: (§1)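 Twofold agar dilution in Middlebrook 7H11 with 10% OADC; plates held at 37 °C for 3 or 28 days. MIC is the lowest concentration giving complete inhibition of visible mycobacterial growth. Rifampin, streptomycin and BM521 served as references.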

For assay [2], the system named is Mycobacterium tuberculosis. Nature of the assay: Antimycobacterial activity against rifampin-resistant Mycobacterium tuberculosis after 3 to 28 days by twofold dilution method. It is filed as functional. The method in brief:
as §1

Take `CSc1ccc(-c2cc(CN3CCSCC3)c(C)n2-c2ccc(F)cc2)cc1`: the minimum inhibitory concentration (MIC) in assay [1] was above 16 µg/mL; in assay [2] it was 0.25 µg/mL (≈ 0.606 µM).

On to `Cc1ccc(-c2cc(CN3CCSCC3)c(C)n2-c2ccc(F)cc2)cc1`, for which the results for the minimum inhibitory concentration (MIC) in assay [1] and in assay [2] were 32 µg/mL (≈ 84.1 µM) and 0.5 µg/mL (≈ 1.31 µM), respectively.

On to `CO[C@H]1/C=C/O[C@@]2(C)Oc3c(C)c(O)c4c(O)c(c(/C=N/N5CCN(C)CC5)c(O)c4c3C2=O)NC(=O)/C(C)=C\C=C\[C@H](C)[C@H](O)[C@@H](C)[C@@H](O)[C@@H](C)[C@H](OC(C)=O)[C@@H]1C` [RIFAMPIN], for which the figures for the minimum inhibitory concentration (MIC) in assay [1] and in assay [2] were 0.8 µg/mL (≈ 0.972 µM) and above 64 µg/mL, respectively.

In the case of `CN[C@@H]1[C@H](O[C@H]2[C@H](O[C@H]3[C@H](O)[C@@H](O)[C@H](N=C(N)N)[C@@H](O)[C@@H]3N=C(N)N)O[C@@H](C)[C@]2(O)C=O)O[C@@H](CO)[C@H](O)[C@H]1O` [STREPTOMYCIN], the MIC in assay [1] and in assay [2] was 0.5 µg/mL (≈ 0.86 µM) throughout.

As usually defined, the MIC is the smallest concentration in the dilution series that meets the test's criterion for growth inhibition. A low value points to greater potency.
